# Key:
# Type in all cases: functional
# HCT-116 = experiment: Growth inhibition of human HCT116 cells
# Procedure, shortened: (§1)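 Tested in the NCI 60-cell-line screen using the standard NCI protocol, with concentrations up to 10^-4 M. Growth inhibition is reported as GI50 (M), taken from the NCI mean graphs.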
# HCT-15 = experiment: Growth inhibition of human HCT15 cells; procedure, shortened: as §1
# HT-29 = experiment: Growth inhibition of human HT-29 cells
# KM12 = experiment: Growth inhibition of human KM12 cells; procedure, shortened: as §1
# SW-620 = experiment: Growth inhibition of human SW620 cells
# Procedure, shortened: (§2)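 Run in the NCI 60-cell-line screen under the standard NCI protocol. Cells were tested at concentrations up to 10^-4 M. Potency was expressed as GI50 (M), taken from the NCI mean-graph data.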
# SF-268 = experiment: Growth inhibition of human SF268 cells; procedure, shortened: as §2
# SF-295 = experiment: Growth inhibition of human SF295 cells; procedure, shortened: as §2
# SNB-19 = experiment: Growth inhibition of human SNB19 cells; procedure, shortened: as §2
# SNB-75 = experiment: Growth inhibition of human SNB75 cells; procedure, shortened: as §2
# U-251 = experiment: Growth inhibition of human U251 cells; procedure, shortened: as §2
# LOX IMVI = experiment: Growth inhibition of human LOXIMVI cells; procedure, shortened: as §1
# M14 = experiment: Growth inhibition of human M14 cells; procedure, shortened: as §1
# Malme-3M = experiment: Growth inhibition of human MALME-3M cells; procedure, shortened: as §1
# SK-MEL-2 = experiment: Growth inhibition of human SK-MEL-2 cells; procedure, shortened: as §2
# SK-MEL-28 = experiment: Growth inhibition of human SK-MEL-28 cells; procedure, shortened: as §2
# SK-MEL-5 = experiment: Growth inhibition of human SK-MEL-5 cells; procedure, shortened: as §2
# UACC-257 = experiment: Growth inhibition of human UACC257 cells; procedure, shortened: as §2
# UACC-62 = experiment: Growth inhibition of human UACC62 cells; procedure, shortened: as §2
# IGROV-1 = experiment: Growth inhibition of human IGROV1 cells; procedure, shortened: as §1
# OVCAR-3 = experiment: Growth inhibition of human OVCAR-3 cells; procedure, shortened: as §1
# OVCAR-4 = experiment: Growth inhibition of human OVCAR4 cells; procedure, shortened: as §1
# OVCAR-5 = experiment: Growth inhibition of human OVCAR5 cells; procedure, shortened: as §1
# OVCAR-8 = experiment: Growth inhibition of human OVCAR8 cells; procedure, shortened: as §1
# SK-OV-3 = experiment: Growth inhibition of human SKOV3 cells; procedure, shortened: as §2
# 786-0 = experiment: Growth inhibition of human 786-0 cells; procedure, shortened: as §1
# A498 = experiment: Growth inhibition of human A498 cells; procedure, shortened: as §1
# ACHN = experiment: Growth inhibition of human ACHN cells; procedure, shortened: as §1
# CAKI-1 = experiment: Growth inhibition of human Caki1 cells; procedure, shortened: as §1
# RXF 393 = experiment: Growth inhibition of human RXF393 cells; procedure, shortened: as §2
# SN12C = experiment: Growth inhibition of human SN12C cells; procedure, shortened: as §2
# TK-10 = experiment: Growth inhibition of human TK10 cells; procedure, shortened: as §2
# [1] = read-out: pLC50 (the source's name) (converted)
smiles,measurement,setting,value
COc1cccc(/C=C/[C@H]2O[C@@H](C)[C@H](O)[C@@H]2O)c1CO [VARITRIOL],CC50,HCT-116; [1],> 100 µM
same,TGI,HCT-116; read-out: pTGI,> 100 µM
same,GI50,HCT-15,> 100 µM
same,CC50,HCT-15; [1],> 100 µM
same,TGI,HCT-15; read-out: pTGI,> 100 µM
same,GI50,HT-29,> 100 µM
same,CC50,HT-29; [1],> 100 µM
same,TGI,HT-29; read-out: pTGI,> 100 µM
same,GI50,KM12,> 100 µM
same,CC50,KM12; [1],> 100 µM
same,TGI,KM12; read-out: pTGI,> 100 µM
same,GI50,SW-620,> 100 µM
same,CC50,SW-620; [1],> 100 µM
same,TGI,SW-620; read-out: pTGI,> 100 µM
same,GI50,SF-268,> 100 µM
same,CC50,SF-268; [1],> 100 µM
same,TGI,SF-268; read-out: pTGI,> 100 µM
same,GI50,SF-295,> 100 µM
same,CC50,SF-295; [1],> 100 µM
same,TGI,SF-295; read-out: pTGI,> 100 µM
same,GI50,SNB-19,91.2 µM
same,CC50,SNB-19; [1],> 100 µM
same,TGI,SNB-19; read-out: pTGI,> 100 µM
same,GI50,SNB-75,0.245 µM
same,CC50,SNB-75; [1],> 100 µM
same,TGI,SNB-75; read-out: pTGI (converted),1.02 µM
same,GI50,U-251,> 100 µM
same,CC50,U-251; [1],> 100 µM
same,TGI,U-251; read-out: pTGI,> 100 µM
same,GI50,LOX IMVI,> 100 µM
same,CC50,LOX IMVI; [1],> 100 µM
same,TGI,LOX IMVI; read-out: pTGI,> 100 µM
same,GI50,M14,> 100 µM
same,CC50,M14; [1],> 100 µM
same,TGI,M14; read-out: pTGI,> 100 µM
same,GI50,Malme-3M,> 100 µM
same,CC50,Malme-3M; [1],> 100 µM
same,TGI,Malme-3M; read-out: pTGI,> 100 µM
same,GI50,SK-MEL-2,> 100 µM
same,CC50,SK-MEL-2; [1],> 100 µM
same,TGI,SK-MEL-2; read-out: pTGI,> 100 µM
same,GI50,SK-MEL-28,> 100 µM
same,CC50,SK-MEL-28; [1],> 100 µM
same,TGI,SK-MEL-28; read-out: pTGI,> 100 µM
same,GI50,SK-MEL-5,> 100 µM
same,CC50,SK-MEL-5; [1],> 100 µM
same,TGI,SK-MEL-5; read-out: pTGI,> 100 µM
same,GI50,UACC-257,> 100 µM
same,CC50,UACC-257; [1],> 100 µM
same,TGI,UACC-257; read-out: pTGI,> 100 µM
same,GI50,UACC-62,> 100 µM
same,CC50,UACC-62; [1],> 100 µM
same,TGI,UACC-62; read-out: pTGI,> 100 µM
same,GI50,IGROV-1,> 100 µM
same,CC50,IGROV-1; [1],> 100 µM
same,TGI,IGROV-1; read-out: pTGI,> 100 µM
same,GI50,OVCAR-3,> 100 µM
same,CC50,OVCAR-3; [1],> 100 µM
same,TGI,OVCAR-3; read-out: pTGI,> 100 µM
same,GI50,OVCAR-4,> 100 µM
same,CC50,OVCAR-4; [1],> 100 µM
same,TGI,OVCAR-4; read-out: pTGI,> 100 µM
same,GI50,OVCAR-5,67.6 µM
same,CC50,OVCAR-5; [1],> 100 µM
same,TGI,OVCAR-5; read-out: pTGI,> 100 µM
same,GI50,OVCAR-8,> 100 µM
same,CC50,OVCAR-8; [1],> 100 µM
same,TGI,OVCAR-8; read-out: pTGI,> 100 µM
same,GI50,SK-OV-3,> 100 µM
same,CC50,SK-OV-3; [1],> 100 µM
same,TGI,SK-OV-3; read-out: pTGI,> 100 µM
same,GI50,786-0,> 100 µM
same,CC50,786-0; [1],> 100 µM
same,TGI,786-0; read-out: pTGI,> 100 µM
same,GI50,A498,> 100 µM
same,CC50,A498; [1],> 100 µM
same,TGI,A498; read-out: pTGI,> 100 µM
same,GI50,ACHN,> 100 µM
same,CC50,ACHN; [1],> 100 µM
same,TGI,ACHN; read-out: pTGI,> 100 µM
same,GI50,CAKI-1,> 100 µM
same,CC50,CAKI-1; [1],> 100 µM
same,TGI,CAKI-1; read-out: pTGI,> 100 µM
same,GI50,RXF 393,0.162 µM
same,CC50,RXF 393; [1],> 100 µM
same,TGI,RXF 393; read-out: pTGI (converted),0.933 µM
same,GI50,SN12C,> 100 µM
same,CC50,SN12C; [1],> 100 µM
same,TGI,SN12C; read-out: pTGI,> 100 µM
same,GI50,TK-10,> 100 µM
same,CC50,TK-10; [1],> 100 µM
same,TGI,TK-10; read-out: pTGI,> 100 µM

# — ChEMBL document CHEMBL1148105, “Bioactive metabolites from a marine-derived strain of the fungus Emericella variecolor” (2002)
